Experimental data pooled from the literature.
Compare with care: the assays were run in different laboratories.
JAK1 JH2: Tyrosine-protein kinase JAK1, JH2 (JAK1, Homo sapiens, UniProt P23458)
JAK1 JH1: Tyrosine-protein kinase JAK1, JH1 (JAK1, Homo sapiens, UniProt P23458)
JAK1: Tyrosine-protein kinase JAK1 (JAK1, Homo sapiens, UniProt P23458)

c1nc2c(Nc3ccc4c(c3)OCCO4)nc(Nc3ccc4c(c3)OCCO4)nc2[nH]1 — activity vs control (JAK1 JH2; enzyme activity, inhibitor; 10 µM): 2.5%
Cc1cnc(NC2CCOCC2)nc1-n1cnc(C(=O)NC(CN)c2cc(F)cc(Cl)c2)c1 (stereo not drawn) — remaining activity (JAK1 JH1; enzyme activity, inhibitor, radiometric; 1 µM): 93%
O=C(NCc1ncc(C(F)(F)F)cc1Cl)c1ccc2c(c1)C1(CCS(=O)(=O)CC1)[C@@H](C1CC1)N2S(=O)(=O)c1ccc(F)cc1 — remaining binding (JAK1 JH2; cell-free assay, competition with immobilised ligand; 1 µM): 85%
CNc1cc(Oc2cc(C(=O)Nc3cc(N4CCN(C)CC4)cc(C(F)(F)F)c3)ccc2C)ncn1 — inhibition (JAK1 JH2; target engagement in cells, inhibitor, chemoproteomics; Huh-7; 1 µM): -25.7%
CN(C)C(=O)Cn1cc(-c2nc(C3(c4ccc(-c5cnc(N)nc5)cc4)CC3)no2)cn1 — remaining binding (JAK1 JH2; cell-free assay, competition with immobilised ligand; 1 µM): 100%
Cc1sc(C(=O)NC2COC2)cc1-n1cc(NC(=O)Nc2c(F)cccc2Cl)cn1 — remaining activity (JAK1; enzyme activity, inhibitor; 10 µM): 72.2%
CS(=O)(=O)c1cc(C2(NC(=O)c3cncc4c3cnn4-c3ccc(F)cc3)CC2)ccn1 — remaining binding (JAK1 JH1; cell-free assay, competition with immobilised ligand; 1 µM): 96%
CN(c1nccc(-c2cnn3ncccc23)n1)C1CC1 — remaining binding (JAK1; binding; 1 µM): 100%
CCOc1cc(-c2nncn2C)ccc1Nc1ncc2cc(C)nc(NCC(C)(C)C)c2n1 — inhibition (JAK1; enzyme activity, inhibitor, FRET; 1 µM): < 15%
CS(=O)(=O)NCC[C@H](NC(=O)c1cncc2c1cnn2-c1ccc(F)cc1)c1ccnc(S(C)(=O)=O)c1 — remaining binding (JAK1 JH1; cell-free assay, competition with immobilised ligand; 1 µM): 96%
Cc1cc(NC(=O)c2cccc3cc(-c4cccc5[nH]nc(N)c45)ccc23)ccc1F — activity vs control (JAK1 JH1; enzyme activity, inhibitor; 0.1 µM): 105%
c1cnn2ncc(-c3ccnc(N4CCC45COC5)n3)c2c1 — remaining signal (JAK1 JH1; cell-free assay; 1 µM): 95%
CN(C)C1CCN(CC#Cc2nn(C3CCCC3)c3nc(NCc4ccccc4)ncc23)C1 (stereo not drawn) — inhibition (JAK1; enzyme activity, inhibitor, FRET; 10 µM): 2%
COc1cc2ncnc(Nc3ccc(F)c(Cl)c3)c2cc1OCCCN1CCOCC1 — remaining signal (JAK1; cell-free assay; 0.5 µM): 102%
CC/C(=N\NC(=O)NCc1cccc(O)c1)c1ccc(O)c(C)c1O — inhibition (JAK1; enzyme activity, inhibitor; 0.1 µM): 3.4%
Nc1ncnc2occ(-c3ccc(NC(=O)Nc4cc(C(F)(F)F)ccc4F)cc3)c12 — remaining signal (JAK1 JH1; cell-free assay, inhibitor; 20 µM): 0.9%
CN1CC(Oc2cnc(C#N)cc2-c2ccn3nc(NC(=O)C4CC4)cc3c2)C1 — inhibition (JAK1; enzyme activity, inhibitor; 1 µM): -10%
Oc1ccc(-c2nc(-c3ccncc3)c(-c3ccc(F)cc3)[nH]2)cc1 — remaining signal (JAK1; cell-free assay; 0.5 µM): 102%
CC1=C(C#N)[C@@H](c2ccc3[nH]nc(C)c3c2)C(C#N)=C(c2ccc(Cl)cc2)N1 — remaining binding (JAK1 JH2; cell-free assay, competition with immobilised ligand; 1 µM): 38.2%
N[C@H]1CCN(c2nccc(-c3cnn4ncccc34)n2)C1 — remaining binding (JAK1; binding; 1 µM): 60%
CCN(CC)CCNC(=O)c1c(C)[nH]c(/C=C2\C(=O)Nc3ccc(F)cc32)c1C — remaining signal (JAK1; cell-free assay; 0.5 µM): 71.9%
CC1CCCN1c1nccc(-c2cnn3ncccc23)n1 (stereo not drawn) — remaining binding (JAK1; binding; 1 µM): 100%
O=C(CSc1nc2nccnc2c(=O)n1CCc1ccccc1)Nc1nccs1 — inhibition (JAK1; enzyme activity, inhibitor; 10 µM): 1%
CS(=O)(=O)N1CCCC(NC(=O)[C@H](CCC2CCCCC2)NC(=O)c2ccc(CNc3ncnc4c3nnn4-c3ccccc3)cc2)C1 (stereo partly drawn) — remaining binding (JAK1 JH2; cell-free assay, competition with immobilised ligand; 0.1 µM): 89%
Cc1ccc(C(=O)NCc2ccsc2)cc1C#Cc1cn(C(C)C)c2ncnc(N)c12 — activity vs control (JAK1 JH1; enzyme activity, inhibitor; 1 µM): 94%
CC(=O)C1=C(C)N(c2cccc(C(F)(F)F)c2)C(=O)N[C@@H]1c1ccc(C#N)nc1 — remaining binding (JAK1 JH1; cell-free assay, competition with immobilised ligand; 1 µM): 85.9%
CN(CCCC(F)(F)F)c1nccc(-c2cnn3ncccc23)n1 — remaining binding (JAK1; binding; 1 µM): 100%
CC(C)(C)c1nc(-c2cccc(NS(=O)(=O)c3c(F)cccc3F)c2F)c(-c2ccnc(N)n2)s1 — remaining activity (JAK1; enzyme activity, inhibitor, radiometric; 1 µM): 84%
CCOC(=O)c1cc2cc(-c3cc(C(=O)NCc4ccc(C(=O)O)cc4)nn3C)ccc2[nH]1 — remaining binding (JAK1 JH1; cell-free assay, competition with immobilised ligand; 0.1 µM): 100%
COc1cc2ncnc(Nc3ccc(Oc4ccccc4)c(C)c3C)c2cc1OC — inhibition (JAK1; enzyme activity, inhibitor; 1 µM): -4%
